# Bioassay records (PubChem)
# Sampled rows, rich in hits. Any-hit rate of the full collection: about 1.2%.
# CaV13 FRET inh – Disruptors of the CACNA1D IQ motif to Ca2+-dependent inactivation inhibitor domain association, primary screening, Förster resonance energy transfer in intact living …; HEK cells, CFP/YFP FRET ICDI-IQ, plate reader, 10 min; percent FRET-ratio fall versus neutral wells; inhibition, % at 12.3 µM; actives 0.098% (n = 340,000);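 active = mean replicate inhibition of at least 30% and at least 1% of replicates passing that level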;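 note: 0% = median of the neutral control wells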
# SR-BI HDL uptake – mouse SR-BI HDL lipid transfer inhibition; inhibition, % at 12.5 µM; Q61009; ldlA[mSR-BI] CHO cells, DiI-HDL uptake fluorescence, 3 h; actives 0.96% (n = 320,000);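 active = mean replicate inhibition of at least 70% and a set share of replicates each scoring 70 or more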;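 note: 0% = median of neutral control wells and 100% = median of positive control wells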
# Target sequence (Q61009 whole entry, looked up): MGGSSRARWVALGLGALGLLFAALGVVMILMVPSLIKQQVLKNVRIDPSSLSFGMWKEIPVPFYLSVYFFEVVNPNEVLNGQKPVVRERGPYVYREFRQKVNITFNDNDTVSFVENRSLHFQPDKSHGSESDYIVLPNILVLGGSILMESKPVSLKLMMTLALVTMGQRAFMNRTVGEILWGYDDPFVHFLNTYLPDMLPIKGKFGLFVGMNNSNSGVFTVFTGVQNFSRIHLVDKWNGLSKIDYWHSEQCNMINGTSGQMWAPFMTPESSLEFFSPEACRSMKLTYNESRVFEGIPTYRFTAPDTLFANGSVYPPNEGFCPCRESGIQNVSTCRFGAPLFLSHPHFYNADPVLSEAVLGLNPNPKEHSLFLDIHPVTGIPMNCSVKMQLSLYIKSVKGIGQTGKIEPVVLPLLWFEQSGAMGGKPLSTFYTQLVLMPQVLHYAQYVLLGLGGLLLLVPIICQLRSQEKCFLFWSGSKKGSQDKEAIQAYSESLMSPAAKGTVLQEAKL
# Efflux pump mplx – blocks antifungal efflux pumps in multiplex yeast assay; S. cerevisiae Candida pump triplex, Nile Red efflux; inhibition, % at 10 µM; actives 0.44% (n = 330,000); AID 485275;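 active = plate passing quality check with inhibition over a set limit, or well fluorescence over plate mean plus 4 SD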;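 note: Nile Red retained in pooled yeast measured as flow cytometry median fluorescence; 0% = buffer negative control and 100% = Enniatin B positive control; higher means more Nile Red kept so more efflux inhibition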
# SR-BI uptake up – enhances SR-BI lipid uptake from DiI-HDL; CHO ldlA[mSR-BI] cells, DiI-HDL uptake fluorescence, 3 h; 100 = double the neutral-control signal; activation, % at 12.5 µM; actives 0.096% (n = 320,000);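 active = mean replicate activation of at least 60% and every replicate at or above 60%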;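 note: 0% = median plate neutral-control signal and 100% = twice that signal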
#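 Material: SR-BI-overexpressing, LDLR-lacking CHO cells | Dosing: Single compound concentration, delivered by pin transfer | Probe or stimulus: Labelled HDL, 10 µg/mL | Signal: Bottom-read cell fluorescence after medium removal, ex 550/em 595 nm | Schedule: 3 h, 37 °C | Evaluation: HDL uptake via cellular fluorescence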
# FN deposition inh – fibronectin deposition inhibition; AH1F fibroblasts, Alexa488-fibronectin deposition fluorescence, overnight; actives 0.086% (n = 350,000); AID 743247; inhibition, % at 12.6 µM;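 active = mean inhibition across replicates of 30% or more, regardless of how many single replicates reach that level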;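 note: positive control wells lacked labelled fibronectin entirely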
#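 Material – AH1F fibroblast monolayer, labelled fibronectin deposition · Reagent – labelled fibronectin 24 nM · Timing – 1 h adhesion, overnight exposure · Measured by – fluorescence at 485 nm excitation, 525 nm emission · Read-out – inhibition of fibronectin deposition signal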
# * hit, by the source's call; . = no result shown; + = active, no number.
SMILES,CaV13 FRET inh,SR-BI HDL uptake,Efflux pump mplx,SR-BI uptake up,FN deposition inh
Cc1ccccc1S(=O)(=O)N[C@H]1CC[C@H](CCNS(=O)(=O)c2cccc(F)c2)O[C@@H]1CO,.,.,.,.,-8
C/C=C/c1ccc([C@H]2[C@@H](CO)N(C(=O)C3CCCCC3)C23CN(C(=O)NC(C)C)C3)cc1,.,.,.,.,0
O=[N+]([O-])c1ccc(-c2ccc(/C=N/Nc3nc(NCc4ccccc4)nc(N4CCOCC4)n3)o2)cc1,-7,36,0,-36,0
Cc1ccc(C(=O)OCC(=O)Nc2nc(-c3ccccc3)cs2)cc1NC(=O)c1ccco1,-4,83*,0,-83,-10
NS(=O)(=O)c1ccc(N/N=C/c2ccc(C(=O)O)cc2)c([N+](=O)[O-])c1,-6,-7,0,7,4
COc1cc(C(=O)COC(=O)c2cc([N+](=O)[O-])ccc2N2CCOCC2)ccc1OC(F)F,-6,85*,0,-85,.
O=C(NCC(c1cccs1)N1CCOCC1)c1cc(-c2ccc(F)cc2)nc2ccccc12 (configuration not stated),-5,84*,0,-84,-12
O=c1[nH]c2cc3c(cc2cc1CN(Cc1ccccc1)Cc1nnnn1Cc1ccco1)OCCO3,.,-2,.,2,.
COc1ccc(NC(=O)C(=O)c2cn(CC(=O)N3CCCC3)c3ccccc23)c(OC)c1,.,72*,0,-72,.
COc1ccccc1NC(=O)Nc1nc(CC(=O)NCc2ccc(F)cc2)cs1,-6,72*,0,-72,-1
COCCN=c1scc(-c2ccccc2)n1/N=C/c1c[nH]c2ccccc12,-5,83*,0,-83,-6
CC(C)(C)c1ccc(-n2nc(C(N)=O)c(O)cc2=O)cc1,-5,-26,0,26,-5
Oc1ccc(Nc2nc(-c3ccccc3O)nc3ccccc23)cc1,-20,74*,0,-74,7
CCOC(=O)c1sc(NCc2ccco2)c(-c2nc3ccccc3s2)c1N,-4,88*,0,-88,.
O=C1N[C@H](c2ccccc2)COCc2cn(nn2)CC[C@H]1Cc1ccc(Cl)cc1,.,.,.,.,-2
CCN(CC(=O)NCc1ccc(F)cc1)C(=O)/C=C/c1ccc(S(=O)(=O)N(CC)CC)cc1,-3,76*,0,-76,-4
CN1CCN(C(=O)C[C@@H]2CC[C@H]3[C@@H](COC[C@H](O)CN3S(=O)(=O)c3cccc(Cl)c3)O2)CC1,.,.,.,.,-14
C/C(=N\NC(=O)c1cccc(N/N=C(\C)c2ccccc2)c1)c1ccccc1,-5,79*,0,-79,-4
O=C(NC(=S)N1CCN(c2nc(-c3ccccc3)cs2)CC1)c1cncc(Br)c1,+,-2,0,2,-4
N#C/C(=C/c1ccc(N2CCOCC2)o1)c1ccc(Cl)cc1,-3,85*,0,-85,0
Cc1c(Nc2nc3ccccc3nc2NS(=O)(=O)c2cccc(Cl)c2)c(=O)n(-c2ccccc2)n1C,-4,2,0,-2,-1
CCOc1ccc(/C=N/NC(=O)c2nnn(-c3nonc3N)c2-c2ccc(OCC)cc2)cc1,-3,69,0,-69,3
COc1ccccc1C(=O)NC(=S)Nc1ccccc1N1CCCC1,-3,75*,0,-75,-6
CCn1cc([N+](=O)[O-])c(C(=O)Nc2ccn(C34CC5CC(CC(C5)C3)C4)n2)n1,-4,-4,0,4,5
CSc1nnc(Cc2cc(=O)[nH]c(=O)[nH]2)n1-c1cc(C)ccc1C,-4,-70,0,70*,7
SMILES,CaV13 FRET inh,SR-BI HDL uptake,Efflux pump mplx,SR-BI uptake up,FN deposition inh
C[C@H]1CN([C@@H](C)CO)S(=O)(=O)c2ccc(-c3ccncc3)cc2O[C@H]1CN(C)Cc1ccncc1,.,.,.,.,1
CC[C@H]1C/C=C\C[C@@H](c2ccc(F)cc2)NC(=O)CCC(=O)N1,.,.,.,.,-14
C[C@@H]1CN([C@H](C)CO)C(=O)CCCn2cc(nn2)CO[C@@H]1CN(C)Cc1ccc(C(F)(F)F)cc1,.,.,.,.,0
O=C(NC1CCCCC1)c1cccc2c1C(=O)c1ccc(N3CCCC3)cc1S2(=O)=O,-17,-11,0,11,4
CC(C)NC(=O)N(C)C[C@@H]1Oc2cc(C#C[C@H](C)O)ccc2S(=O)(=O)N([C@@H](C)CO)C[C@@H]1C,.,.,.,.,9
COc1ccc(-c2[nH]c(-c3ccc(Cl)cc3)nc2SCC(=O)Nc2nccs2)cc1,-10,83*,0,-83,4
N#Cc1cc(C(=O)c2cc(Cl)ccc2O)cn(-c2ccccc2)c1=O,-7,-76,0,76*,-2
Cc1ccc(C)c(NC(=O)CCc2c(C)nn(-c3ccc(N4CCCCC4)nn3)c2C)c1,-7,83*,0,-83,1
CCN(CCO)Cc1csc2ccccc12,-5,9,0,-9,-6
O=C(CCC1N=C2c3ccccc3N=C(SCC(=O)NCc3ccco3)N2C1=O)NCc1ccco1 (configuration not stated),-4,19,0,-19,8
O=C(N/N=C/c1cc(Br)ccc1O)C(=O)Nc1ccccc1OC(F)(F)C(F)F,-8,129*,0,-129,.
Cc1cc(C)cc(OCC(=O)Nc2ccc(N3CCCC3)cc2)c1,.,75*,0,-75,.
Cc1ccccc1S(=O)(=O)N1C[C@H](O)COC[C@H]2O[C@@H](CC(=O)N3CCN(C)CC3)CC[C@@H]21,.,.,.,.,5
Cc1cccc2sc(NNC(=O)c3cc(-c4cccs4)nc4ccccc34)nc12,-7,72*,0,-72,-3
C[C@H](CO)N1C[C@H](C)[C@H](CN(C)C(=O)NC2CCCCC2)Oc2c(NC(=O)CCCCCC(=O)Nc3ccccc3N)cccc2C1=O,.,.,.,.,12
Cc1nn(-c2ccccc2)c(C)c1/C=N/NC(=O)CSc1nnc(SCc2cccc3ccccc23)s1,-3,73*,0,-73,1
COc1ccc(S(=O)(=O)Nc2cccc3c2O[C@H](CN(C)Cc2ccc(C(=O)O)cc2)[C@H](C)CN([C@@H](C)CO)C3=O)cc1,.,.,.,.,-1
C[C@@H]1CN([C@@H](C)CO)C(=O)Cc2cc(NS(=O)(=O)c3ccccc3)ccc2O[C@@H]1CN(C)Cc1ccc2c(c1)OCO2,.,.,.,.,0
COC(=O)c1cc(=O)n(CCc2ccc(OC)cc2)c(=Nc2ccc(F)c(Cl)c2)s1,-7,62,0,-62,-15
COc1ccccc1Nc1nc(-c2ccccc2O)nc2ccccc12,-5,48,0,-48,1
CC[n+]1c(/C=C2\Sc3ccccc3N2C)ccc2cccc(C)c21,-173,76*,.,-76,-91
CN(CC(=O)Nc1ccccc1Br)C(=O)c1cccc(S(=O)(=O)N2CCc3ccccc32)c1,-2,82*,.,-82,-8
C#CCOCCOCCOCCNc1nc(N2CCN(C(=O)CCCCCCCCCCNC(=O)[C@H](CCCCN)n3cc(CCCC(=O)O)nn3)CC2)nc(N2CCN(C(=O)CCCCCCCCCCNC(=O)[C@H](CCCN=C(N)N)n3cc(C[C@@H](C)CC)nn3)CC2)n1,.,80*,0,-80,.
COc1cccc(N2CCN(c3ncnc4c3[nH]c3ccc(F)cc34)CC2C)c1 (configuration not stated),-7,72*,0,-72,.
CC(=O)N(C)C[C@H]1Oc2ncc(C#CC(C)(C)O)cc2C(=O)N([C@@H](C)CO)C[C@H]1C,.,.,.,.,7
O=C(C[C@@H]1CC[C@H]2[C@@H](COC[C@H](O)CN2Cc2cccc(C(F)(F)F)c2)O1)NCCc1ccccc1,.,.,.,.,4
